In ChEMBL document CHEMBL2203173 (J Med Chem, 2012) one finds Activity data, which are given here for 2 compounds.

In series [1] the test system is Mus musculus. Briefly: Toxicity in BALB/c nu/nu mouse xenografted with human DMS53 cells assessed as change in hemoglobin level at 7.5 mg/kg, po administered for 3 times a week measured after 20 days. Set-up: dose 7.5 mg/kg, route oral. Particulars: in vivo, 480 h. Format: organism-based, DMS-53. The method in brief:
(§1)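 Nude mice bearing DMS-53 xenografts gavaged 3 times/week for 20 days, vehicle 30% propylene glycol/saline, vehicle controls, n = 6-11 mice/condition. Sacrifice on day 20. Organ weights and hematological indices recorded. Spleen, kidney, liver, heart, lungs and brain examined histologically, hearts stained with Gomori Trichrome for fibrosis.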
A general note: Xenograft models place foreign cells or tissue in a host animal.

Series [2] concerns Mus musculus. Briefly: Toxicity in BALB/c nu/nu mouse xenografted with human DMS53 cells assessed as change in platelet count at 3 mg/kg, iv administered for 5 days a week measured after 21 days. The class given is organism-based, DMS-53. Set-up: dose 3 mg/kg, route intravenous. Conditions: in vivo, 504 h. The method in brief: (§2)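 Nude mice carrying DMS-53 xenografts (treatment from 100 mm3) received iv tail-vein doses in 30% propylene glycol/saline, 5 days/week for 21 days. Hematological indices (RBC, hemoglobin, hematocrit, reticulocytes, WBC, platelets) were then compared with vehicle controls.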

In series [3] the test system is Mus musculus. Briefly: Toxicity in BALB/c nu/nu mouse xenografted with human DMS53 cells assessed as change in body weight at 3 mg/kg, iv administered for 5 days a week measured after 21 days. Particulars: in vivo, 504 h. The class given is organism-based, DMS-53. The arrangement: dose 3 mg/kg, route intravenous. The method in brief: (§3)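 DMS-53 xenografts in nude mice; dosing started at 100 mm3 tumor volume. Agents given iv via tail vein, 5 days/week for 21 days, vehicle 30% propylene glycol/saline, vehicle-treated controls. Mice sacrificed day 21. Body and organ weights and hematological indices recorded. Spleen, kidney, liver, heart, lungs and brain were stained with H&E, Perls' and Gomori Trichrome and read by an independent veterinary pathologist.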

Series [4] concerns Mus musculus. Briefly: Toxicity in BALB/c nu/nu mouse xenografted with human DMS53 cells assessed as change in brain histology at 7.5 mg/kg, po administered for 3 times a week measured after 20 days. Format: organism-based, DMS-53. The arrangement: dose 7.5 mg/kg, route oral. Conditions: in vivo, 480 h. The method in brief:
as §1

Series [5] relates to Mus musculus. Briefly: Toxicity in BALB/c nu/nu mouse xenografted with human DMS53 cells assessed as change in lung weight at 7.5 mg/kg, po administered for 3 times a week measured after 20 days. The class given is organism-based, DMS-53. Set-up: dose 7.5 mg/kg, route oral. Conditions: in vivo, 480 h. The gist of the method: as §1
Series [6] has as its system Mus musculus. Briefly: Toxicity in BALB/c nu/nu mouse xenografted with human DMS53 cells assessed as change in hematopoetic cells in splenic red pulp at 3 mg/kg, iv administered for 5 days a week measured after 21 days by hematoxylin and eosin staining method. Set-up: dose 3 mg/kg, route intravenous. The class given is organism-based, DMS-53. Particulars: in vivo, 504 h. The gist of the method:
as §3

In series [7] the test system is Mus musculus. Briefly: Toxicity in BALB/c nu/nu mouse xenografted with human DMS53 cells assessed as body weight change at 7.5 mg/kg, po administered for 3 times a week measured after 20 days. Particulars: in vivo, 480 h.
Series [8] concerns Mus musculus. Briefly: Toxicity in BALB/c nu/nu mouse xenografted with human DMS53 cells assessed as change in lungs histology at 6 mg/kg, iv administered for 5 days a week measured after 21 days by hematoxylin and eosin staining method. Set-up: dose 6 mg/kg, route intravenous. Particulars: in vivo, 504 h. Format: organism-based, DMS-53. The method in brief: as §3
The test system of series [9] is Mus musculus. Briefly: Toxicity in BALB/c nu/nu mouse xenografted with human DMS53 cells assessed as cardiac fibrosis at 3 mg/kg, iv administered for 5 days a week measured after 21 days by […]. The class given is organism-based, Heart, DMS-53. The arrangement: dose 3 mg/kg, route intravenous. Conditions: in vivo, 504 h. The method in brief:
(§4)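 DMS-53 xenograft nude mice given agents iv by tail vein 5 days/week in 30% propylene glycol/saline for 21 days. At sacrifice, heart sections were stained with Gomori Trichrome to detect fibrosis. Spleen, kidney, liver, heart, lungs and brain were also stained with H&E and Perls' and examined by an independent veterinary pathologist.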

Series [10] relates to Mus musculus. Briefly: Toxicity in BALB/c nu/nu mouse xenografted with human DMS53 cells assessed as change in organ weight at 3 mg/kg, iv administered for 5 days a week measured after 21 days. Conditions: in vivo, 504 h. The arrangement: dose 3 mg/kg, route intravenous. Format: organism-based, DMS-53. The method in brief: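 DMS-53 xenograft-bearing nude mice, treatment started at 100 mm3 tumour volume: iv tail-vein dosing in 30% propylene glycol/saline, 5 days/week for 21 days. Organs were weighed at sacrifice and compared with vehicle-control mice.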

Series [11] deals with Mus musculus. Briefly: Toxicity in BALB/c nu/nu mouse xenografted with human DMS53 cells assessed as change in lungs histology at 3 mg/kg, iv administered for 5 days a week measured after 21 days by hematoxylin and eosin staining method. Format: organism-based, DMS-53. Set-up: dose 3 mg/kg, route intravenous. Particulars: in vivo, 504 h. The method in brief: as §3
Series [12] has as its system Mus musculus. Briefly: Toxicity in BALB/c nu/nu mouse xenografted with human DMS53 cells assessed as change in reticulocyte count at 6 mg/kg, iv administered for 5 days a week measured after 21 days. Format: organism-based, DMS-53. Particulars: in vivo, 504 h. The arrangement: dose 6 mg/kg, route intravenous. The gist of the method:
as §2

For series [13], the system named is Mus musculus. Briefly: Toxicity in BALB/c nu/nu mouse xenografted with human DMS53 cells assessed as change in RBC count at 6 mg/kg, iv administered for 5 days a week measured after 21 days. Particulars: in vivo, 504 h. The arrangement: dose 6 mg/kg, route intravenous. Format: organism-based, DMS-53.
Series [14] deals with Mus musculus. Briefly: Cardiotoxicity in BALB/c nu/nu mouse xenografted with human DMS53 cells at 6 mg/kg, iv administered for 5 days a week measured after 21 days. The class given is toxicity, organism-based, DMS-53. The arrangement: dose 6 mg/kg, route intravenous. Particulars: in vivo, 504 h. The gist of the method: as §4
The subject of series [15] is Mus musculus. Briefly: Toxicity in BALB/c nu/nu mouse xenografted with human DMS53 cells assessed as change in platelet count at 6 mg/kg, iv administered for 5 days a week measured after 21 days. The class given is organism-based, DMS-53. The arrangement: dose 6 mg/kg, route intravenous. Particulars: in vivo, 504 h. The method in brief: as §2
For series [16], the system named is Mus musculus. Briefly: Toxicity in BALB/c nu/nu mouse xenografted with human DMS53 cells assessed as change in hematopoetic cells in splenic red pulp at 8 mg/kg, iv administered for 5 days a week measured after 21 days by hematoxylin and eosin staining method. The class given is organism-based, DMS-53. The arrangement: dose 8 mg/kg, route intravenous. Particulars: in vivo, 504 h. The gist of the method:
as §3

The test system of series [17] is Mus musculus. Briefly: Toxicity in BALB/c nu/nu mouse xenografted with human DMS53 cells assessed as hepatocellular necrosis at 8 mg/kg, iv administered for 5 days a week measured after 21 days by hematoxylin and eosin staining method. Particulars: in vivo, 504 h. Set-up: dose 8 mg/kg, route intravenous. The class given is organism-based, DMS-53. The method in brief:
(§5)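 Nude mice with DMS-53 xenografts dosed by tail-vein iv injection in 30% propylene glycol/saline, starting at 100 mm3 tumour volume, 5 days/week for 21 days. Spleen, kidney, liver, heart, lungs and brain were stained with H&E, Perls' (Fe loading) and Gomori Trichrome (fibrosis) by standard methods, and an independent veterinary pathologist examined them.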

Series [18] has as its system Mus musculus. Briefly: Toxicity in BALB/c nu/nu mouse xenografted with human DMS53 cells assessed as change in lungs histology at 8 mg/kg, iv administered for 5 days a week measured after 21 days by hematoxylin and eosin staining method. The arrangement: dose 8 mg/kg, route intravenous. Format: organism-based, DMS-53. Conditions: in vivo, 504 h. The method in brief:
as §5

The subject of series [19] is Mus musculus. Briefly: Toxicity in BALB/c nu/nu mouse xenografted with human DMS53 cells assessed as change in hematocrit level at 20 mg/kg, po administered for 3 times a week measured after 20 days. Format: organism-based, DMS-53. Conditions: in vivo, 480 h. Set-up: dose 20 mg/kg, route oral. The method in brief: as §1
For series [20], the system named is Mus musculus. Briefly: Toxicity in BALB/c nu/nu mouse xenografted with human DMS53 cells assessed as change in lung weight at 20 mg/kg, po administered for 3 times a week measured after 20 days. Format: organism-based, DMS-53. Set-up: dose 20 mg/kg, route oral. Particulars: in vivo, 480 h. The gist of the method:
as §1

In series [21] the test system is Mus musculus. Briefly: Toxicity in BALB/c nu/nu mouse xenografted with human DMS53 cells assessed as change in lungs histology at 4 mg/kg, iv administered for 5 days a week measured after 21 days by hematoxylin and eosin staining method. Format: organism-based, DMS-53. Set-up: dose 4 mg/kg, route intravenous. Particulars: in vivo, 504 h. The method in brief: as §3

The test system of series [22] is Mus musculus. Briefly: Toxicity in BALB/c nu/nu mouse xenografted with human DMS53 cells assessed as change in hemoglobin level at 20 mg/kg, po administered for 3 times a week measured after 20 days. Format: organism-based, DMS-53. The arrangement: dose 20 mg/kg, route oral. Particulars: in vivo, 480 h. The method in brief:
as §1

For series [23], the system named is Mus musculus. Briefly: Toxicity in BALB/c nu/nu mouse xenografted with human DMS53 cells assessed as change in RBC count at 20 mg/kg, po administered for 3 times a week measured after 20 days. Particulars: in vivo, 480 h. Set-up: dose 20 mg/kg, route oral. Format: organism-based, DMS-53.
Series [24] relates to Mus musculus. Briefly: Toxicity in BALB/c nu/nu mouse xenografted with human DMS53 cells assessed as change in hemoglobin level at 4 mg/kg, iv administered for 5 days a week measured after 21 days. Format: organism-based, DMS-53. Set-up: dose 4 mg/kg, route intravenous. Conditions: in vivo, 504 h. The gist of the method: as §3
Series [25] deals with Mus musculus. Briefly: Cardiotoxicity in BALB/c nu/nu mouse xenografted with human DMS53 cells at 8 mg/kg, iv administered for 5 days a week measured after 21 days. The class given is toxicity, organism-based, DMS-53. Set-up: dose 8 mg/kg, route intravenous. Particulars: in vivo, 504 h. The method in brief: as §4

Turning to `CCN(C)C(=S)NN=C(c1ccccn1)c1ccccn1.Cl`, the Activity result in the series on Mus musculus [1] is listed as “Toxic”; in the series with Mus musculus [2], “Toxic”; in the series with Mus musculus [3], “Non-toxic”; in the series with Mus musculus [4], “Non-toxic”; in the series on Mus musculus [5] it was “Non-toxic”; in the series on Mus musculus [6], “Non-toxic”. Also, the Activity entry is listed as “Non-toxic” in the series on Mus musculus [7]; “Non-toxic” in the series on Mus musculus [8]; “Non-toxic” in the series on Mus musculus [9]; “Toxic” in the series with Mus musculus [10]; “Non-toxic” in the series with Mus musculus [11]; “Toxic” with Mus musculus [12]. Moreover, the Activity entry in the series on Mus musculus [13], in the series on Mus musculus [14] and with Mus musculus [15] was “Non-toxic” in each case.

`CN(C(=S)NN=C(c1ccccn1)c1ccccn1)C1CCCCC1.Cl`: the Activity result with Mus musculus [16], in the series with Mus musculus [17], in the series on Mus musculus [4], in the series on Mus musculus [18], with Mus musculus [19] and with Mus musculus [20] was “Non-toxic” throughout. Also, the Activity entry in the series with Mus musculus [21], in the series on Mus musculus [22], in the series on Mus musculus [23], in the series with Mus musculus [24] and with Mus musculus [25] was “Non-toxic” in each case.
